24 compounds from publication PMC11333997 (RSC Advances, 2024) can be followed below.

A value given as a limit tells only on which side of the number the result lay.

One test has as its target VEGFR-2 (Homo sapiens, UniProt P35968). As to the kind of experiment: biochemical.
The subject of test [1] is HEPG-2, HCT-116 and MCF-7 cell lines. As to the kind of experiment: MTT anti-tumor screening, values over the cancer cell line panel. The test is classed as cell-based. The following applies: Homo sapiens, read-out: IC50 range over the cancer cell lines.
The next test relates to HCT-116 cells. In words: Flow cytometry cell cycle analysis. The test is classed as cell-based, human. The essentials: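 HCT-116 cells exposed to the test compound for 24 h, with DMSO as control. Cells were stained with propidium iodide, and DNA ploidy was analysed on a FACSCalibur flow cytometer. The percentage of cells in G0–G1, S and G2-M phases was reported.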
The target in another test is EGFR (Homo sapiens, UniProt P00533). In words: In vitro EGFR kinase inhibition assay. The test is classed as biochemical.
Sequence of EGFR (P00533 25-1210): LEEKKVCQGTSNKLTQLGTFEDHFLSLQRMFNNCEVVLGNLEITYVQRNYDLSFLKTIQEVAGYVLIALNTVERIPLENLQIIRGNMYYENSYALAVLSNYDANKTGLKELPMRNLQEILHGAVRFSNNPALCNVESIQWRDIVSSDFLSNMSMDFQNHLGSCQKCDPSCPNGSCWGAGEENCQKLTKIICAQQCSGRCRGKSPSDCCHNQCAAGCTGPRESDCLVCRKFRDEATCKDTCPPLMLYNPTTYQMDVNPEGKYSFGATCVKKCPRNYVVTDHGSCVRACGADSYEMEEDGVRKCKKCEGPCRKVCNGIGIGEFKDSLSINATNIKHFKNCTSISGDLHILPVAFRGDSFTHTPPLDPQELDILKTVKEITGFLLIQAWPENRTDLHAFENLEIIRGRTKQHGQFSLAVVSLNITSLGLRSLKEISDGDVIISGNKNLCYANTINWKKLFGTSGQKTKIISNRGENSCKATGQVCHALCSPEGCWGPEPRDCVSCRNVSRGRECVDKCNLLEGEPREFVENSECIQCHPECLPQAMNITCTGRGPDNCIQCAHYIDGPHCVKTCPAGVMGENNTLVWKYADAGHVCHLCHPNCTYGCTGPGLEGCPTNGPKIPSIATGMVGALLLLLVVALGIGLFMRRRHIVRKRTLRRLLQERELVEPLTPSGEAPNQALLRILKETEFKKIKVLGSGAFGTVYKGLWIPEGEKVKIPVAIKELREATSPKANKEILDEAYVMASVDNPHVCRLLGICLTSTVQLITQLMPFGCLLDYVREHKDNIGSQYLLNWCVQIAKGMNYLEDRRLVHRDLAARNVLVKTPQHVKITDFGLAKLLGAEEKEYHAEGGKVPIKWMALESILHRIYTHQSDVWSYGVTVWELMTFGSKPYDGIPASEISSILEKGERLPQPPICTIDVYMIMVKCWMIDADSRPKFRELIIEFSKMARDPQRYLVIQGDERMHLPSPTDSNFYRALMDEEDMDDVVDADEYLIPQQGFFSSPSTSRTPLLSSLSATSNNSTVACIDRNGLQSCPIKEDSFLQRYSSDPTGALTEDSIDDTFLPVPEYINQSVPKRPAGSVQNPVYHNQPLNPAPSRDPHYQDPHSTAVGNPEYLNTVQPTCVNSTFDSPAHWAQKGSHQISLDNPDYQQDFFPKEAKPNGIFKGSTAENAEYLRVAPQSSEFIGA
Test [2] concerns HEPG-2 hepatocellular carcinoma cells. As to the kind of experiment: MTT in vitro anti-tumor screening. The test is classed as cell-based. To be noted: Homo sapiens, HepG2, read-out: IC50 HEPG-2.
For test [3], the system named is WI-38 normal human lung fibroblast cells. In words: MTT cytotoxicity on normal fibroblast cell line. The test is classed as cell-based. The following applies: WI-38, read-out: IC50 WI-38.
Test [4] relates to MCF-7 breast cancer cells. In words: MTT in vitro anti-tumor screening. The following applies: read-out: IC50 MCF-7, mean of three independent experiments ± SD. The test is classed as cell-based, human.
The test system of a further test is EGFR/VEGFR-2. In words: EGFR/VEGFR-2 enzyme inhibition, both kinases stated together. The test is classed as biochemical. To be noted: compared with the tested analogues (4).

Sequence of VEGFR-2 (P35968 20-1356): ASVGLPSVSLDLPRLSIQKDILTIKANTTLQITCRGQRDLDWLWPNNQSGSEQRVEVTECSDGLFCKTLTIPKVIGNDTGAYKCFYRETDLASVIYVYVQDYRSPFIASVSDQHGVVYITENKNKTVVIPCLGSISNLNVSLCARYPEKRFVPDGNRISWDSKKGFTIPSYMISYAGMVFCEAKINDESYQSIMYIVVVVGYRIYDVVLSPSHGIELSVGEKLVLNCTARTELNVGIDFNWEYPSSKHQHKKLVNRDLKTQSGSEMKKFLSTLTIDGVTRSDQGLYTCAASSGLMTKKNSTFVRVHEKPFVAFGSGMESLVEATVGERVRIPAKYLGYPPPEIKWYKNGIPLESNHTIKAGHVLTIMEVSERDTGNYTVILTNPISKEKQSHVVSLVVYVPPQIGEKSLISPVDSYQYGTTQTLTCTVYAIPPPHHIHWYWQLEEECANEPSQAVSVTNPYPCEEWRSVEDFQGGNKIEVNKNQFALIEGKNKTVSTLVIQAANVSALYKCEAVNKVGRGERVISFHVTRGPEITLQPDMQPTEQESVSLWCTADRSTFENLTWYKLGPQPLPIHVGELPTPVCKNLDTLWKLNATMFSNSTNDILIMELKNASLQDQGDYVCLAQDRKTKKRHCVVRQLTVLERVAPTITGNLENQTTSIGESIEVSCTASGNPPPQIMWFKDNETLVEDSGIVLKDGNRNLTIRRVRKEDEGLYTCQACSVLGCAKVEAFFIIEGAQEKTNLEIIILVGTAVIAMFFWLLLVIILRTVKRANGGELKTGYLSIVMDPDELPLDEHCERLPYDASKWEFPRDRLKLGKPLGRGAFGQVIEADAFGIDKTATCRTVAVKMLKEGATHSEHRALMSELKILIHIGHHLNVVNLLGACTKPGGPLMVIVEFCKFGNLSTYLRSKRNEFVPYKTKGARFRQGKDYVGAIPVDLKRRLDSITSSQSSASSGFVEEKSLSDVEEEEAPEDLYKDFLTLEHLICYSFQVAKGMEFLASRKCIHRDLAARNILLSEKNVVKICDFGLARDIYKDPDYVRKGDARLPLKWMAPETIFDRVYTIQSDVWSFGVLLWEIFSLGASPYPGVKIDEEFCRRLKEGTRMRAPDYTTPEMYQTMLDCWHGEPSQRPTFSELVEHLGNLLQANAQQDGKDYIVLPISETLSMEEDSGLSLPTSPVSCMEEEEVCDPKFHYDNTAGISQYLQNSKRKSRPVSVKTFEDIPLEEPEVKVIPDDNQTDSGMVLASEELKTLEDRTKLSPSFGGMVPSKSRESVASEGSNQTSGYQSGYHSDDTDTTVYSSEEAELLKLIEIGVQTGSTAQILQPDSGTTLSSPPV

In the case of `Cc1ccc(-n2c(SCC(=O)NNC(=O)Nc3ccccc3)nc3ccccc3c2=O)cc1` [Compound 4, 2-(2-((4-Oxo-3-(p-tolyl)-3,4-dihydroquinazolin-2-yl)thio)acetyl)-N-phenylhydrazinecarboxamide], the IC50 at VEGFR-2 was 0.054 ± 0.002 µM; in test [1], 1.5 to 5.86 µM; against EGFR it was 0.049 ± 0.002 µM; in test [2] it was 3.92 ± 0.2 µM; in test [3] it was 45.6 ± 2.4 µM. Further, the “Cell cycle distribution G2-M” value in the test on HCT-116 cells (at IC50 concentration, 24 h, control 19.54%) turned out to be 8.65%. Also, in the test with HCT-116 cells (at IC50 concentration, 24 h, control 36.53%), the “Cell cycle distribution S” value was found to be 36.18%. Moreover, the “Cell cycle distribution G0–G1” value with HCT-116 cells (at IC50 concentration, 24 h, control 43.93%) is listed as 55.17%. Besides, the “cell cycle arrest phase” value in the test on HCT-116 cells (flow cytometry) was “G1 phase”.

On to `O=C(CSc1nc2ccccc2c(=O)n1-c1ccc(Cl)cc1)NNC(=O)NCc1ccccc1` [Compound 19, N-Benzyl-2-(2-((3-(4-chlorophenyl)-4-oxo-3,4-dihydroquinazolin-2-yl)thio)acetyl)hydrazinecarboxamide], for which the IC50 was 73.5 ± 4.2 µM in test [2] and more than 100 µM in test [3].

On to `COc1ccc(-n2c(SCC(=O)NNC(=O)NCc3ccccc3)nc3ccccc3c2=O)cc1` [Compound 27, N-Benzyl-2-(2-((3-(4-methoxyphenyl)-4-oxo-3,4-dihydroquinazolin-2-yl)thio)acetyl)hydrazinecarboxamide], for which the IC50 was 87.3 ± 4.6 µM in test [2] and more than 100 µM in test [3].

With `Cc1ccc(-n2c(SCC(=O)NNC(=O)Nc3ccc(F)cc3)nc3ccccc3c2=O)cc1` [Compound 5, N-(4-Fluorophenyl)-2-(2-((4-oxo-3-(p-tolyl)-3,4-dihydroquinazolin-2-yl)thio)acetyl)hydrazinecarboxamide], the IC50 was 58.9 ± 3.4 µM in test [2] and more than 100 µM in test [3].

On to `Cc1ccc(-n2c(SCC(=O)NNC(=O)NCc3ccccc3)nc3ccccc3c2=O)cc1` [Compound 11, N-Benzyl-2-(2-((4-oxo-3-(p-tolyl)-3,4-dihydroquinazolin-2-yl)thio)acetyl)hydrazinecarboxamide], for which the half-maximal inhibitory concentration (IC50) came to 0.156 ± 0.007 µM on VEGFR-2, 0.117 ± 0.005 µM on EGFR, 8.1 ± 0.6 µM in test [2] and 54.1 ± 3 µM in test [3].

Regarding `Cc1ccc(NC(=O)NNC(=O)CSc2nc3ccccc3c(=O)n2-c2ccc(Cl)cc2)cc1` [Compound 15, 2-(2-((3-(4-Chlorophenyl)-4-oxo-3,4-dihydroquinazolin-2-yl)thio)acetyl)-N-(p-tolyl)hydrazinecarboxamide], the figures for the IC50 in test [2] and in test [3] were 68.6 ± 3.9 µM and 43.2 ± 2.5 µM, respectively.

Consider `COc1ccc(-n2c(SCC(=O)NNC(=O)Nc3ccc(F)cc3)nc3ccccc3c2=O)cc1` [Compound 21, N-(4-Fluorophenyl)-2-(2-((3-(4-methoxyphenyl)-4-oxo-3,4-dihydroquinazolin-2-yl)thio)acetyl)hydrazinecarboxamide], for which the IC50 was found to be 11.5 ± 0.9 µM in test [2] and 27.6 ± 1.9 µM in test [3].

Turning to `O=C(CSc1nc2ccccc2c(=O)n1-c1ccc(Cl)cc1)NNC(=O)Nc1ccccc1` [Compound 12, 2-(2-((3-(4-Chlorophenyl)-4-oxo-3,4-dihydroquinazolin-2-yl)thio)acetyl)-N-phenylhydrazinecarboxamide], the values for the IC50 in test [4], in test [2] and in test [3] were 12.9 ± 1 µM, 19.5 ± 1.3 µM and 75.5 ± 4 µM, respectively.

For `O=C(CSc1nc2ccccc2c(=O)n1-c1ccc(Cl)cc1)NNC(=O)Nc1ccc(F)cc1` [Compound 13, 2-(2-((3-(4-Chlorophenyl)-4-oxo-3,4-dihydroquinazolin-2-yl)thio)acetyl)-N-(4-fluorophenyl)hydrazinecarboxamide], the results for the IC50 in test [2] and in test [3] were 63.5 ± 3.7 µM and 47.5 ± 2.6 µM, respectively.

In the case of `COc1ccc(-n2c(SCC(=O)NNC(=O)Nc3ccc(C(F)(F)F)cc3Cl)nc3ccccc3c2=O)cc1` [Compound 26, N-(2-Chloro-4-(trifluoromethyl)phenyl)-2-(2-((3-(4-methoxyphenyl)-4-oxo-3,4-dihydroquinazolin-2-yl)thio)acetyl)hydrazinecarboxamide], the figures for the IC50 in test [2] and in test [3] were 72.8 ± 4 µM and 30.2 ± 2.1 µM, respectively.

Take `O=C(CSc1nc2ccccc2c(=O)n1-c1ccc(Cl)cc1)NNC(=O)Nc1ccc(Cl)cc1` [Compound 14, N-(4-Chlorophenyl)-2-(2-((3-(4-chlorophenyl)-4-oxo-3,4-dihydroquinazolin-2-yl)thio)acetyl)hydrazinecarboxamide]: the IC50 in test [2] worked out at 29.8 ± 1.8 µM; in test [3] it was 16.7 ± 1.4 µM.

In the case of `COc1ccc(NC(=O)NNC(=O)CSc2nc3ccccc3c(=O)n2-c2ccc(OC)cc2)cc1` [Compound 24, N-(4-Methoxyphenyl)-2-(2-((3-(4-methoxyphenyl)-4-oxo-3,4-dihydroquinazolin-2-yl)thio)acetyl)hydrazinecarboxamide], the IC50 was more than 100 µM in test [2] and 71.4 ± 3.8 µM in test [3].

Consider `Cc1ccc(NC(=O)NNC(=O)CSc2nc3ccccc3c(=O)n2-c2ccc(C)cc2)cc1` [Compound 7, 2-(2-((4-Oxo-3-(p-tolyl)-3,4-dihydroquinazolin-2-yl)thio)acetyl)-N-(p-tolyl)hydrazinecarboxamide], for which the IC50 in test [2] is 76.4 ± 4.3 µM; in test [3], more than 100 µM.

Regarding `COc1ccc(NC(=O)NNC(=O)CSc2nc3ccccc3c(=O)n2-c2ccc(Cl)cc2)cc1` [Compound 16, 2-(2-((3-(4-Chlorophenyl)-4-oxo-3,4-dihydroquinazolin-2-yl)thio)acetyl)-N-(4-methoxyphenyl)hydrazinecarboxamide], the IC50 in test [2] came to 46.6 ± 2.6 µM; in test [3], 17.8 ± 1.3 µM.

Regarding `COc1ccc(-n2c(SCC(=O)NNC(=O)Nc3c(C)cccc3C)nc3ccccc3c2=O)cc1` [Compound 25, N-(2,6-Dimethylphenyl)-2-(2-((3-(4-methoxyphenyl)-4-oxo-3,4-dihydroquinazolin-2-yl)thio)acetyl)hydrazinecarboxamide], the IC50 is 83.6 ± 4.5 µM in test [2] and 56.4 ± 3.3 µM in test [3].

With `Cc1cccc(C)c1NC(=O)NNC(=O)CSc1nc2ccccc2c(=O)n1-c1ccc(Cl)cc1` [Compound 17, 2-(2-((3-(4-Chlorophenyl)-4-oxo-3,4-dihydroquinazolin-2-yl)thio)acetyl)-N-(2,6-dimethylphenyl)hydrazinecarboxamide], the IC50 in test [2] amounted to 22.4 ± 1.5 µM; in test [3] it was 89.4 ± 4.7 µM.

For `COc1ccc(-n2c(SCC(=O)NNC(=O)Nc3ccccc3)nc3ccccc3c2=O)cc1` [Compound 20, 2-(2-((3-(4-Methoxyphenyl)-4-oxo-3,4-dihydroquinazolin-2-yl)thio)acetyl)-N-phenylhydrazinecarboxamide], the IC50 at VEGFR-2 was 0.474 ± 0.02 µM; in test [1], 4.42 to 6.39 µM; at EGFR, 0.362 ± 0.014 µM; in test [2], 5.17 ± 0.4 µM; in test [3] it was 42.9 ± 2.6 µM. Also, in the test on EGFR/VEGFR-2, the “fold decrease in binding affinity (EGFR and VEGFR-2)” value is recorded as 9–10 fold.

For the compound `Cc1ccc(-n2c(SCC(=O)NNC(=O)Nc3ccc(C(F)(F)F)cc3Cl)nc3ccccc3c2=O)cc1` [Compound 10, N-(2-Chloro-4-(trifluoromethyl)phenyl)-2-(2-((4-oxo-3-(p-tolyl)-3,4-dihydroquinazolin-2-yl)thio)acetyl)hydrazinecarboxamide], the IC50 amounted to 49.6 ± 2.7 µM in test [2] and 86.9 ± 4.4 µM in test [3].

`COc1ccc(-n2c(SCC(=O)NNC(=O)Nc3ccc(Cl)cc3)nc3ccccc3c2=O)cc1` [Compound 22, N-(4-Chlorophenyl)-2-(2-((3-(4-methoxyphenyl)-4-oxo-3,4-dihydroquinazolin-2-yl)thio)acetyl)hydrazinecarboxamide]: the IC50 in test [2] came to 37.8 ± 2.1 µM; in test [3], 15.5 ± 1.2 µM.

With `Cc1ccc(-n2c(SCC(=O)NNC(=O)Nc3ccc(Cl)cc3)nc3ccccc3c2=O)cc1` [Compound 6, N-(4-Chlorophenyl)-2-(2-((4-oxo-3-(p-tolyl)-3,4-dihydroquinazolin-2-yl)thio)acetyl)hydrazinecarboxamide], the IC50 in test [2] came out at 14.2 ± 1.2 µM; in test [3], 66.2 ± 3.9 µM.

Regarding `COc1ccc(-n2c(SCC(=O)NNC(=O)Nc3ccc(C)cc3)nc3ccccc3c2=O)cc1` [Compound 23, 2-(2-((3-(4-Methoxyphenyl)-4-oxo-3,4-dihydroquinazolin-2-yl)thio)acetyl)-N-(p-tolyl)hydrazinecarboxamide], the IC50 came to 41.3 ± 2.4 µM in test [2] and 63.9 ± 3.7 µM in test [3].

In the case of `O=C(CSc1nc2ccccc2c(=O)n1-c1ccc(Cl)cc1)NNC(=O)Nc1ccc(C(F)(F)F)cc1Cl` [Compound 18, N-(2-Chloro-4-(trifluoromethyl)phenyl)-2-(2-((3-(4-chlorophenyl)-4-oxo-3,4-dihydroquinazolin-2-yl)thio)acetyl)hydrazinecarboxamide], the figures for the IC50 in test [2] and in test [3] were 34.6 ± 2 µM and 84.4 ± 4.2 µM, respectively.

On to `Cc1ccc(-n2c(SCC(=O)NNC(=O)Nc3c(C)cccc3C)nc3ccccc3c2=O)cc1` [Compound 9, N-(2,6-Dimethylphenyl)-2-(2-((4-oxo-3-(p-tolyl)-3,4-dihydroquinazolin-2-yl)thio)acetyl)hydrazinecarboxamide], for which the IC50 in test [2] was found to be 53.1 ± 3 µM; in test [3], 62.2 ± 3.5 µM.

On to `COc1ccc(NC(=O)NNC(=O)CSc2nc3ccccc3c(=O)n2-c2ccc(C)cc2)cc1` [Compound 8, N-(4-Methoxyphenyl)-2-(2-((4-oxo-3-(p-tolyl)-3,4-dihydroquinazolin-2-yl)thio)acetyl)hydrazinecarboxamide], for which the IC50 was more than 100 µM in test [2] and 31.8 ± 2.2 µM in test [3].

For orientation: IC50 means the midpoint of a concentration-inhibition curve.
